In ChEMBL document CHEMBL1140209, “Synthesis and pharmacological characterization of novel druglike corticotropin-releasing factor 1 antagonists” (J Med Chem, 2008):
Calls of active or inactive are those of the source. The calls are words filed in the database; no cut-off is given here.

Key:
[1] = target: T1, Corticotropin-releasing factor receptor 1 (Homo sapiens, UniProt P34998); test: Displacement of [125I]sauvagine from human recombinant CRF1 receptor expressed in CHO cells; format: cell-based
T1 sequence (P34998 whole entry): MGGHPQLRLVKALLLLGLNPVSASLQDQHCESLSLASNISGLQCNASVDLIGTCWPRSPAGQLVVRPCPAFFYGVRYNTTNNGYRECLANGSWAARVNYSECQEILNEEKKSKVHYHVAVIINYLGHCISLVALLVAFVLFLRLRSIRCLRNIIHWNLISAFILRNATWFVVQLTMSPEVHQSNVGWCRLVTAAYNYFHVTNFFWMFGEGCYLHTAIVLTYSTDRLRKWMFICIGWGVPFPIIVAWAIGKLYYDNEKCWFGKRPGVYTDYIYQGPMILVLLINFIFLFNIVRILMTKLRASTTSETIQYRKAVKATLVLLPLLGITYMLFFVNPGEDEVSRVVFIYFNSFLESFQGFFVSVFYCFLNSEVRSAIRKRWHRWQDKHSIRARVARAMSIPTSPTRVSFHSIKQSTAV

[2] = Volume of distribution at steady state in rat at 1 mg/kg, iv or 10 mg/kg, po; format: ADME, organism-based; conditions: in vivo, read-out: Vdss
Meriones unguiculatus [3] = test: Anxiolytic activity in po dosed Mongolian gerbils forepaw treading model assessed as reduction of time spent in CRF-induced piano playing behavior administered 1 hr before CRF challenge; format: functional, organism-based
[4] = target: T2, Corticotropin-releasing factor receptor 2 (Homo sapiens) (UniProt Q13324); test: Antagonist activity at human CRF2 receptor expressed in CHO cells assessed as effect on sauvagine-induced cAMP production; format: functional, cell-based
T2 sequence (whole entry): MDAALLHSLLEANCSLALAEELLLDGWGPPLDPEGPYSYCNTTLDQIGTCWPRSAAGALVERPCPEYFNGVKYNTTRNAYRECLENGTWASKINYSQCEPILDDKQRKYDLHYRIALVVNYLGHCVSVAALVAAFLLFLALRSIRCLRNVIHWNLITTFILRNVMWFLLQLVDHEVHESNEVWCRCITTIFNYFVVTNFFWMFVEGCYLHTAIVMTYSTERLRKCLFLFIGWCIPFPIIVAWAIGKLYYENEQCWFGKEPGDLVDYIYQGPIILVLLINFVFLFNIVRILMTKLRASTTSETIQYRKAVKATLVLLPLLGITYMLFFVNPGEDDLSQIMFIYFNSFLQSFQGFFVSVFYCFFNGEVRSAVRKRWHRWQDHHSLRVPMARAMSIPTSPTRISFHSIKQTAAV
How it was run: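 CHO cells expressing human CRF2 receptor; cAMP was stimulated with 0.5 nM sauvagine, and the antagonist was tested at concentrations up to 10 µM.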

[5] = Half life in marmoset at 1 mg/kg, iv or 10 mg/kg, po; format: ADME, organism-based, Callithrix jacchus; conditions: in vivo
[6] = Ratio of drug level in brain to plasma in rat at 1 mg/kg, iv after 1 hr; format: ADME, organism-based; set-up: dose 1 mg/kg, route intravenous; conditions: brain and plasma
[7] = Plasma clearance in marmoset at 1 mg/kg, iv or 10 mg/kg, po; format: ADME, organism-based, Callithrix jacchus
[8] = Plasma clearance in rat at 1 mg/kg, iv or 10 mg/kg, po; format: ADME, organism-based
Callithrix jacchus [9] = test: Anxiolytic activity in po dosed marmoset assessed as reduction of number of postures by marmoset human threat test; format: functional, organism-based
[10] = Ratio of drug level in brain to plasma in gerbil at 10 mg/kg, po after 1 hr; format: ADME, organism-based; set-up: dose 10 mg/kg, route oral; conditions: gerbillinae, brain and plasma
[11] = Half life in rat at 1 mg/kg, iv or 10 mg/kg, po; format: ADME, organism-based; conditions: in vivo
Rattus norvegicus = test: Anxiolytic activity in ip dosed ultrasonic vocalization rat model assessed as reduction of vocalization duration administered 30 mins before ultrasonic vocalizations; format: functional, organism-based
Meriones unguiculatus [12] = test: Anxiolytic activity in Mongolian gerbils forepaw treading model assessed as reduction of time spent in CRF-induced piano playing behavior at 30 mg/kg, po administered 180 mins before CRF challenge; format: functional, organism-based; set-up: dose 30 mg/kg
Meriones unguiculatus [13] = test: Anxiolytic activity in Mongolian gerbils forepaw treading model assessed as reduction of time spent in CRF-induced piano playing behavior at 30 mg/kg, po administered 60 mins before CRF challenge; format: functional, organism-based; set-up: dose 30 mg/kg
[14] = target: T1, Corticotropin-releasing factor receptor 1; test: Antagonist activity at human CRF1 receptor expressed in CHO cells assessed as effect on sauvagine-induced cAMP production; format: functional, cell-based; conditions: read-out: pA2 (converted)
How it was run: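 CHO cells transfected with human CRF1 receptor; sauvagine concentration-response curves for cAMP were run with increasing antagonist concentrations and analysed by Schild plot (n = 6). Potency was taken as pA2, the concentration that doubles the sauvagine ED50. Antagonist alone, up to 10 µM, was also tested on cAMP without sauvagine.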

Callithrix jacchus [15] = test: Toxic sedative effect in po dosed marmoset assessed as effect on number of physiological jumps; format: toxicity, organism-based; conditions: in vivo
[16] = Oral bioavailability in marmoset at 10 mg/kg; format: ADME, organism-based, Callithrix jacchus; conditions: in vivo
[17] = Oral bioavailability in rat at 10 mg/kg; format: ADME, organism-based; conditions: in vivo
[18] = Volume of distribution at steady state in marmoset at 1 mg/kg, iv or 10 mg/kg, po; format: ADME, organism-based, Callithrix jacchus; conditions: in vivo, read-out: Vdss
Meriones unguiculatus [19] = test: Anxiolytic activity in Mongolian gerbils forepaw treading model assessed as reduction of time spent in CRF-induced piano playing behavior at 30 mg/kg, po administered 360 mins before CRF challenge; format: functional, organism-based; set-up: dose 30 mg/kg

| SMILES | IC50 [1] [nM] | also measured |
| --- | --- | --- |
| COc1ccc(N2CCc3c(-n4ccc(N5CCCC5=O)n4)cc(C)nc32)c(C)c1 | 123 | – |
| COc1ccc(N2CCc3c(-n4ccc(N5CCOC5=O)n4)cc(C)nc32)c(C)c1 | 1950 | – |
| CCOc1ccc(N2CCc3c(-n4ccc(N5CCNC5=O)n4)cc(C)nc32)c(C)c1 | 316 | – |
| Cc1cc(-n2ccc(N3CCNC3=O)n2)c2c(n1)N(c1ccc(OC(C)C)cc1C)CC2 | 1230 | – |
| CCc1cc(C#N)ccc1N1CCc2c(-n3ccc(N4CCNC4=O)n3)cc(C)nc21 | 50.1 | – |
| COc1ccc(N2CCc3c(-n4ccc(N5CCNS5(=O)=O)n4)cc(C)nc32)c(C)c1 | 309 | – |
| COc1ccc(N2CCc3c(-n4ccc(N5CCCS5(=O)=O)n4)cc(C)nc32)c(C)c1 | 3240 | – |
| Cc1cc(-n2ccc(N3CCNC3=O)n2)c2c(n1)N(c1ccc(C#N)cc1C)CC2 | 67.6 | – |
| COc1ccc(N2CCc3c(-n4ccc(N5CCN(C)C5=O)n4)cc(C)nc32)c(C)c1 | 794 | – |
| COc1ccc(N2CCc3c(-n4ccc(N5CCNC5=O)n4)cc(C)nc32)c(C)c1 [EMICERFONT] | 66.1 | Vd [2]: 2.4 L/kg; Activity (Meriones unguiculatus [3]): Dose-dependent effect; Activity [4]: inactive; half-life [5]: 3.7 h; Kp at 1 h [6]: 3.7; clearance [7]: 16 mL/min/kg; clearance [8]: 19 mL/min/kg; Activity (Callithrix jacchus [9]): Dose-dependent effect; Kp at 1 h [10]: 4.7; half-life [11]: 1.6 h; Activity (Rattus norvegicus): Dose-dependent effect; Activity (Meriones unguiculatus [12]): Active; Activity (Meriones unguiculatus [13]): Active; Kb [14]: 72.4 nM; Activity (Callithrix jacchus [15]): Non-toxic; bioavailability [16]: 65%; bioavailability [17]: 66%; Vd [18]: 4.7 L/kg; Activity (Meriones unguiculatus [19]): Active |
| COc1ccc(N2CCc3c(-n4ccc(N5CCCNC5=O)n4)cc(C)nc32)c(C)c1 | 145 | – |

Further lines, with some results ahead:

| IC50 [1] [nM] | SMILES | also measured |
| --- | --- | --- |
| 56.2 | COc1ccc(N2CCc3c(-n4ccc(N5CCNC5=O)n4)cc(C)nc32)c(C(F)F)c1 | – |
| 120 | COc1ccc(N2CCc3c(-n4ccc(-n5cc[nH]c5=O)n4)cc(C)nc32)c(C)c1 | – |
| 120 | Cc1cc(-n2ccc(N3CCNC3=O)n2)c2c(n1)N(c1ccc(C#N)cc1OC(F)(F)F)CC2 | – |
| 158 | Cc1cc(-n2ccc(N3CCNC3=O)n2)c2c(n1)N(c1ccc(Cl)cc1Cl)CC2 | – |
| 89.1 | Cc1cc(-n2ccc(-n3cc[nH]c3=O)n2)c2c(n1)N(c1ccc(C(F)(F)F)cc1C(F)(F)F)CC2 | – |
| 32.4 | Cc1cc(-n2ccc(N3CCNC3=O)n2)c2c(n1)N(c1ccc(C#N)cc1C(F)(F)F)CC2 | – |
| 67.6 | Cc1cc(-n2ccc(N3CCNC3=O)n2)c2c(n1)N(c1ccc(OC(F)(F)F)cc1C)CC2 | – |
| 363 | COc1cc(-n2cccn2)ccc1N1CCc2c(-n3ccc(-n4cc[nH]c4=O)n3)cc(C)nc21 | – |
| 372 | Cc1cc(-n2ccc(N3CCNC3=O)n2)c2c(n1)N(c1ccc(-n3cccn3)cc1C)CC2 | – |
